Assay results taken from ChEMBL document CHEMBL5678798 (Clin Cancer Res, 2009).
The source made the active and inactive calls. The rule behind the calls is not given here.

Columns and labels:
[1] = molecular target: Rho-associated protein kinase 1 (Homo sapiens, UniProt Q13464); assay: Inhibition of ROCK1 (unknown origin)
[2] = molecular target: Serine/threonine-protein kinase PAK 6 (Homo sapiens) (UniProt Q9NQU5); assay: Inhibition of N-terminal His6-tagged recombinant human PAK6 (382 to end residues) expressed in Sf21 cells at 3 uM by filter binding assay relative to control
EJM = assay: Antiproliferative activity against human EJM cells assessed as reduction in cell viability after 72 hrs by CellTiter-Glo assay; type: functional, cell-based
Procedure, shortened: (§1)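 Cells seeded in 96-well plates, left overnight at 37°C, then exposed to a range of test concentrations for 72 h. Viability read by CellTiter-Glo luminescence; IC50 from four-parameter curve fit. Lines kept at 37°C, 5% CO2, in recommended growth medium.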

[3] = (§2) In vivo inhibition of IGF1R in mouse NIH-3T3/LISN cells implanted in IGF1-stimulated nu/nu CD-1 mouse assessed as reduction in IGF1R phosphorylation at 10 mg/kg, po pretreated for 4 hrs followed by IGF1 stimulation and measured after 10 min by […] relative to control; type: functional; details: 4.167 h, time 250 min
Procedure, shortened: (§3)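 Female nu/nu CD-1 mice, three per group, bearing ~500 mm3 tumors, given one oral dose of compound or vehicle. At 4 h, 10 µg hIGF-I i.v. via tail vein; saline controls. Tumor and blood taken 10 min later. Tumor lysates in RIPA captured on anti-IGF-IR plates and probed with europium anti-phosphotyrosine. Phospho/total IGF-IR expressed as % of ligand-stimulated control. Blood levels by LC-MS/MS.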

MCF7 = assay: Antiproliferative activity against human MCF7 cells assessed as reduction in cell viability after 72 hrs by CellTiter-Glo assay; type: functional, cell-based; details: MCF7, 72 h; procedure, shortened: as §1
[4] = molecular target: Serine/threonine-protein kinase 17A (Homo sapiens) (UniProt Q9UEE5); assay: Inhibition of N-terminal 6His-tagged recombinant full-length human DRAK1 expressed in baculovirus infected Sf21 cells at 3 uM by filter binding assay relative to control
Procedure, shortened: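 KinaseProfiler panel of 233 kinases: radiometric filter-binding activity assays with compound at 0.3 or 3 µmol/L. Read-out is percent inhibition.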

[5] = molecular target: Receptor tyrosine-protein kinase erbB-4 (Homo sapiens, UniProt Q15303); assay: Inhibition of ErbB4 (unknown origin)
HT-29 = assay: Antitumor activity against human HT-29 cells xenografted in nu/nu CD-1 mouse assessed as reduction in tumor growth at 30 mg/kg, po for 21 days relative to control; type: functional; details: HT-29, 504 h, time 21 day, read-out: TGI
Procedure, shortened: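 Exponentially growing cells implanted s.c. in the right flank of 8–10-wk-old female athymic nu/nu CD-1 mice. At 150–200 mm3, block-randomized by tumor size into groups of eight. Oral dosing once or twice daily for 21 d; vehicle 20% sulfobutylether-β-cyclodextrin, pH 3.5. Calipers twice weekly; volume = length×width²/2. Growth inhibition = 100×[1 − treated growth/vehicle growth].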

[6] = Inhibition of recombinant mouse N-terminal 6His-tagged full length P110alpha/full length mouse […] expressed in baculovirus infected Sf21 cells at 3 uM by filter binding assay relative to control; details: condition cancer
Activin receptor type-2B = Activin receptor type-2B (Homo sapiens, UniProt Q13705); assay: Inhibition of ActRIIB (unknown origin)
[7] = molecular target: Insulin receptor (Mus musculus) (UniProt P15208); details: CD-1, dose >= 30.0 mg/kg, route po, time 242.0 min
LNCaP = assay: Antiproliferative activity against human LNCaP cells assessed as reduction in cell viability after 72 hrs by CellTiter-Glo assay; type: functional, cell-based; procedure, shortened: as §1
Aurora kinase A = Aurora kinase A (Homo sapiens, UniProt O14965); assay: Inhibition of N-terminal 6His-tagged recombinant full-length human Aurora-A expressed in Sf21 cells by filter binding assay
[8] = Inhibition of […] N-terminal 6His-tagged full length human P110delta/full length human p85beta expressed in baculovirus infected Sf21 cells at 0.3 uM by filter binding assay relative to control; details: condition cancer
[9] = molecular target: Dual specificity mitogen-activated protein kinase kinase 7 (Homo sapiens) (UniProt O14733); assay: Inhibition of N-terminal GST-tagged recombinant human MKK7beta (2 to end residues) expressed in Escherichia coli at 0.3 uM by filter binding assay relative to control
Procedure, shortened: (§4)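 Outsourced single-concentration screen in a commercial panel of 233 protein kinases, run as radiometric filter-binding activity assays. Test agent was tested at 0.3 or 3 µmol/L, as given in each line, from a 10 mmol/L DMSO stock. Activity is expressed as percent inhibition relative to control.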

[10] = molecular target: Tyrosine-protein kinase FRK (Homo sapiens, UniProt P42685); assay: Inhibition of N-terminal 6His-tagged recombinant human PTK5 (218 to end residues) expressed in baculovirus infected Sf21 cells by filter binding assay
COLO 205 [11] = assay: Induction of cell cycle arrest in human COLO 205 cells assessed as cells accumulation at G2 phase at 1 umol/L incubated for 48 hrs by propidium iodide staining based flow cytometric analysis (reference value: 22%); type: functional; details: dose 1 µmol/L, at 1 µM
Procedure, shortened: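 COLO 205, MCF-7 or NCI-H929 cells seeded in 96-well plates overnight at 37°C, then exposed to DMSO or increasing compound concentrations for 24 or 48 h. Fixed and stained with propidium iodide (Vindelov method), then analysed by flow cytometry for sub-G1, G1, S and G2-M fractions. Experiment repeated twice.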

COLO 205 [12] = assay: In vivo inhibition of IGF1R in human COLO 205 cells xenografted in IGF1-stimulated po dosed nu/nu CD-1 mouse assessed as reduction in IGF1R phosphorylation pretreated for 4 hrs followed by IGF1 stimulation and measured after 15 min by radioimmunoprecipitation assay; type: functional, organism-based; details: dose 1-60 mg/kg, time 4.17 hrs, in the assay text read “measured after 10 min” for “measured after 15 min”; procedure, shortened: as §3
[13] = molecular target: Serine/threonine-protein kinase B-raf (Homo sapiens, UniProt P15056, V600E); assay: Inhibition of B-Raf V600E mutant (unknown origin)
[14] = Inhibition of […] N-terminal 6His-tagged full length human P110delta/full length human p85beta expressed in baculovirus infected Sf21 cells at 3 uM by filter binding assay relative to control; details: condition cancer
[15] = as §2, with “xenografted” for “implanted”, “3 umol/L blood compound concentration” for “10 mg/kg, po”, “1 to 72” for “4”; type: functional; details: dose 3 µmol/L; time 60-4330 min; at 3 µM
[16] = molecular target: Serine/threonine-protein kinase Sgk1 (Homo sapiens) (UniProt O00141); assay: Inhibition of human SGK at 3 uM by filter binding assay relative to control
[17] = Inhibition of p70S6K (unknown origin); parameters: species or system Homo sapiens
[18] = molecular target: Death-associated protein kinase 3 (Homo sapiens) (UniProt O43293); assay: Inhibition of N-terminal GST tagged recombinant human ZIPK (1 to 290 residues) expressed in Escherichia coli at 3 uM by filter binding assay relative to control; procedure, shortened: as §4
Sequence of Death-associated protein kinase 3 (Homo sapiens) (O43293 whole entry, looked up, the tested form may be a part): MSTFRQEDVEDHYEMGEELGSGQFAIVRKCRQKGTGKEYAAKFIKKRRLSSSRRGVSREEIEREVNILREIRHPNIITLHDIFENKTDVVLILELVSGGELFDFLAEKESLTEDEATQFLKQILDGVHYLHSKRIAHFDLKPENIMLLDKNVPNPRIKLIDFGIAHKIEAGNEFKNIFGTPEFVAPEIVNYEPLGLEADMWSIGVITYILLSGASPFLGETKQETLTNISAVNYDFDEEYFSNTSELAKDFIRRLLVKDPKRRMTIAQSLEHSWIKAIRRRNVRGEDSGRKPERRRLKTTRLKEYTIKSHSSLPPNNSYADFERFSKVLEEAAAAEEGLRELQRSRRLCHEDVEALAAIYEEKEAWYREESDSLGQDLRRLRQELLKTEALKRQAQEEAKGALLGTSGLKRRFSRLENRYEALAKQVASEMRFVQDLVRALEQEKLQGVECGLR

Sequence of Receptor tyrosine-protein kinase erbB-4 (Q15303 whole entry): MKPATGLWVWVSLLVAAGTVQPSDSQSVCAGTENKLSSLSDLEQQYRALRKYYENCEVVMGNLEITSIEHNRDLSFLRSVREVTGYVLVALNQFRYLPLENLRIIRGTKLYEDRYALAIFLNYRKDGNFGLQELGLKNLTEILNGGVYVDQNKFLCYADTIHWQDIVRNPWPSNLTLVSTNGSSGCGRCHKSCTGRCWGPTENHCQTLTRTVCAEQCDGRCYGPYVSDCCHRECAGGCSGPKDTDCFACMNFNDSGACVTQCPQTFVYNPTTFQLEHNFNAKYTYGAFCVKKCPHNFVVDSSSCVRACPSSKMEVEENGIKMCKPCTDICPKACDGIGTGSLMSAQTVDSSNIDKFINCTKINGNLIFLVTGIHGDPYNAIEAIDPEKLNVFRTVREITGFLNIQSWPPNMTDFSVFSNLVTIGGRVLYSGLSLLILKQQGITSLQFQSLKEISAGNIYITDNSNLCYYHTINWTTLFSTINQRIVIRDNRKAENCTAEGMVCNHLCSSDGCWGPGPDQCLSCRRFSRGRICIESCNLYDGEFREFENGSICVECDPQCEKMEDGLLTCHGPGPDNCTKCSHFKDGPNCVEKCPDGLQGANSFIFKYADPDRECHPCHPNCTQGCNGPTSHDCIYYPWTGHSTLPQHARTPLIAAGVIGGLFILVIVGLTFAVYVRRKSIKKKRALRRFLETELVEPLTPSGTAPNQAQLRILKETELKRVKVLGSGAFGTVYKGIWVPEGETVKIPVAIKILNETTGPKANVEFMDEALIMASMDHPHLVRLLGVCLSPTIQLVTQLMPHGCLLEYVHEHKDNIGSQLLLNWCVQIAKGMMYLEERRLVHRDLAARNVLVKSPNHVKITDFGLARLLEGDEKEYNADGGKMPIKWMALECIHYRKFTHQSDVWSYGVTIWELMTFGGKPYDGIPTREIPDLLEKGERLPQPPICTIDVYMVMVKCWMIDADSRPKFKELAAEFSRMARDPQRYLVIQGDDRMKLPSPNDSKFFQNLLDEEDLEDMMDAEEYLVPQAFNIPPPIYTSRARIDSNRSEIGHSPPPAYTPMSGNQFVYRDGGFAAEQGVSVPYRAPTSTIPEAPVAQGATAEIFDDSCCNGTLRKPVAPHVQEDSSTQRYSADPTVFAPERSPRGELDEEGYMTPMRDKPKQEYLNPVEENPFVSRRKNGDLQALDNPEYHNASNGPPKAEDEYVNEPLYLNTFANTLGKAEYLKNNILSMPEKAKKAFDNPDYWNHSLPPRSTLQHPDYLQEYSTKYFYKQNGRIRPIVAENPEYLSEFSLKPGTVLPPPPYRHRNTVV
Sequence of Insulin receptor (Mus musculus) (P15208 28-748 limits assumed): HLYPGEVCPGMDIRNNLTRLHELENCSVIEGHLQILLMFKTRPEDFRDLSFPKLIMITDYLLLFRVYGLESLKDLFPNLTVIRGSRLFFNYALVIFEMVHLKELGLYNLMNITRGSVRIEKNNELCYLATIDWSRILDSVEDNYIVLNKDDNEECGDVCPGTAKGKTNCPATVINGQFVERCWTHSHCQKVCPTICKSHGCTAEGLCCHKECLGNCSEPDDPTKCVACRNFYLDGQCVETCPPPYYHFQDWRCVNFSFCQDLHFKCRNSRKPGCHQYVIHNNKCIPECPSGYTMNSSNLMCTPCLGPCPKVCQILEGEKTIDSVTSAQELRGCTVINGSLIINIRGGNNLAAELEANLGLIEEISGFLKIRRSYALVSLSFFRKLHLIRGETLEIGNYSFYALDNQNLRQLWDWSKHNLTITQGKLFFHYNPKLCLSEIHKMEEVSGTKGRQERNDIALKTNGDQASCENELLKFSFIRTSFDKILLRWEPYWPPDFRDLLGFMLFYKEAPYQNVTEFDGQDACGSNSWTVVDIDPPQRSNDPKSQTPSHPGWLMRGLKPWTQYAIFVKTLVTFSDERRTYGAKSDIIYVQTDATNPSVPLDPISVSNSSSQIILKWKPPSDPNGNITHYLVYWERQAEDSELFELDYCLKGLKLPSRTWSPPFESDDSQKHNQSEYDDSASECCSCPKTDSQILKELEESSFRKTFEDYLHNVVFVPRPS
Sequence of Insulin receptor (Mus musculus) (P15208 753-1372 limits assumed): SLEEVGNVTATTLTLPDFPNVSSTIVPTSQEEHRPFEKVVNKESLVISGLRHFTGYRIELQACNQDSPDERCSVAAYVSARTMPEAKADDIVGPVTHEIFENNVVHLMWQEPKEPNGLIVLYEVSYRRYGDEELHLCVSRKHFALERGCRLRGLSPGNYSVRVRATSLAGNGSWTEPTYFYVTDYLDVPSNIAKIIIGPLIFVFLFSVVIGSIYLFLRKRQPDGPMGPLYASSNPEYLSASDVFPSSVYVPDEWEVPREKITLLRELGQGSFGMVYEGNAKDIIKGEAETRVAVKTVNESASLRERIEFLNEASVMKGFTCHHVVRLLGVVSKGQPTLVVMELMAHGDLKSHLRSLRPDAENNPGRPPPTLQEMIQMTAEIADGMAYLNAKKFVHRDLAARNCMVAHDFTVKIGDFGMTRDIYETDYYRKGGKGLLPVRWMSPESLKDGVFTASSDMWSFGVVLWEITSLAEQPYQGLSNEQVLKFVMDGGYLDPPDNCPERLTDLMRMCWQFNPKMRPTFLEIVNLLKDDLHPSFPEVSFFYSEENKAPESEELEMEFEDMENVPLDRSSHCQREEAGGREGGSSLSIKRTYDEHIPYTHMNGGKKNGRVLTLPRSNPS
Sequence of Serine/threonine-protein kinase B-raf (P15056 2-766 V600E limits assumed): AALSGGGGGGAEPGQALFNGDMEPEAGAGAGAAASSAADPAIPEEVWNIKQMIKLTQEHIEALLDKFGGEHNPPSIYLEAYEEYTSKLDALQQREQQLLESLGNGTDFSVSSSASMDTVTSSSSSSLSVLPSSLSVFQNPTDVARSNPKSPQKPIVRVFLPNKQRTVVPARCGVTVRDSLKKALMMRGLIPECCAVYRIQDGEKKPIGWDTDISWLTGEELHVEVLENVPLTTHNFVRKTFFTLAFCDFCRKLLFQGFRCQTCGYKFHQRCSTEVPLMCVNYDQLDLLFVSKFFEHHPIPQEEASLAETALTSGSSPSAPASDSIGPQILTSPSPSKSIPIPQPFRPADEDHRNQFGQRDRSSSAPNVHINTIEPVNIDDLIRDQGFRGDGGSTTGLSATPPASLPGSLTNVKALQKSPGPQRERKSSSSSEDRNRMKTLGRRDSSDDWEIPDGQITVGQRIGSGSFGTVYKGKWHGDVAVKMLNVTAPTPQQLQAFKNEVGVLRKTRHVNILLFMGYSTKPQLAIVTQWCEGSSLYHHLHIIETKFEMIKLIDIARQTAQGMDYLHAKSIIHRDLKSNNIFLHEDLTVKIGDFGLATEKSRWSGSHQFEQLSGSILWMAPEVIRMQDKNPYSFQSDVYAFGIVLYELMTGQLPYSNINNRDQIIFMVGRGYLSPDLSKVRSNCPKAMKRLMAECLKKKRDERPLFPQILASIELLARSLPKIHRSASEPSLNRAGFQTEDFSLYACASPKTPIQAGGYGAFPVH
Sequence of Tyrosine-protein kinase FRK (P42685 whole entry): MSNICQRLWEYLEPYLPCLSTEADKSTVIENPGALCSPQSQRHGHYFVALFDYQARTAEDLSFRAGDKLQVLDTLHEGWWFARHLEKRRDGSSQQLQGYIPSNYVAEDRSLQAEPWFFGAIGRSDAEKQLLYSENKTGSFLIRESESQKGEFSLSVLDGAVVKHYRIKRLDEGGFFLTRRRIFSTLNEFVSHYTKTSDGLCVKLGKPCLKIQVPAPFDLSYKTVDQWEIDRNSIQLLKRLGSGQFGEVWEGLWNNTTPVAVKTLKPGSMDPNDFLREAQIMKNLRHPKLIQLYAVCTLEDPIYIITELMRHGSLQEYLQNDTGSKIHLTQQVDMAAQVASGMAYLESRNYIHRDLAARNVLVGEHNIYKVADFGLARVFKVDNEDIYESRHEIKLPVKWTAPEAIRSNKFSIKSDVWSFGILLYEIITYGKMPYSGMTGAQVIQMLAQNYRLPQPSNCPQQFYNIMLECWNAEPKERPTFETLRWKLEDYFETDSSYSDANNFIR
Sequence of Aurora kinase A (O14965 whole entry): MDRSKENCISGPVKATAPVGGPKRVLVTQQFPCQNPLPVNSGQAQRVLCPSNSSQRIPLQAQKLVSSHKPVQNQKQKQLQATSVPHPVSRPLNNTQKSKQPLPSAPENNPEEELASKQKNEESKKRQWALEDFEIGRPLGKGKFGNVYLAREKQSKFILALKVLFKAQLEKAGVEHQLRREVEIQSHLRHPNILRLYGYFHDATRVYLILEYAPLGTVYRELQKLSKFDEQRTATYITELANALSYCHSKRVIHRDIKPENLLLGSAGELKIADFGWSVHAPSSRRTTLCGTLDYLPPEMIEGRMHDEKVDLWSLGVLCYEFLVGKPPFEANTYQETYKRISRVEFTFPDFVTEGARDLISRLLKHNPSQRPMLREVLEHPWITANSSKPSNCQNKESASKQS

CCc1cc(Nc2nccc(-c3c(-c4ccc(OC)c(C(=O)Nc5c(F)cccc5F)c4)nc4ccccn34)n2)c(OC)cc1N1CCC(N2CCN(S(C)(=O)=O)CC2)CC1
IC50 [1]: > 10000 nM | inhibition [2]: 0% | IC50 (EJM): > 30000 nM | inhibition in vivo at 10 mg/kg [3]: 95% | IC50 (MCF7): 137 nM | inhibition [4]: 10% | IC50 [5]: > 25000 nM | inhibition in vivo at 30 mg/kg (HT-29): 47% | inhibition at 3 µM [6]: 0% | IC50 (Activin receptor type-2B): > 10000 nM | inhibition [7]: Active | IC50 (LNCaP): > 20000 nM | IC50 (Aurora kinase A): 159 nM | inhibition at 0.3 µM [8]: 1% | inhibition [9]: 0% | IC50 [10]: 16 nM | Activity (COLO 205 [11]): 12% | inhibition (COLO 205 [12]): Dose-Dependent Effect | IC50 [13]: > 2000 nM | inhibition at 3 µM [14]: 2% | inhibition (INH) [15]: >90% | inhibition [16]: 1% | IC50 [17]: > 10000 nM | inhibition [18]: 27%
